Square brackets hold non-standard residues; d marks the D form. Peptide text beside a SMILES is read from it. * marks the point of attachment. Palmitoyl = CCCCCCCCCCCCCCCC(=O)*; Myristoyl = CCCCCCCCCCCCCC(=O)*; Nle = CCCC[C@H](N)C(=O)O
tested on: SK-MEL-2; assay: Growth inhibition of SK-Mel2 melanoma cells after 48 hrs by MTT assay; format: functional, cell-based, Homo sapiens; details: Homo sapiens, SK-MEL-2, 48 h
Procedure, shortened: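 Cells seeded at 200-400 per well in DMEM with 10% FBS and left to attach for 24 h. The next day, inhibitor in medium at 2× was added in an equal volume, and cells were incubated 48 h in a CO2 incubator. Reference plates were read at time of addition for T0 density. MTT staining was read as absorbance at 544 nm and compared with untreated control cells.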

**Q.** How did the IC50 turn out when `CCCCCCCCCCCCCCCC(=O)N[C@@H](CC(C)C)C(=O)N[C@H](C(=O)N[C@@H](Cc1ccc(O)cc1)C(=O)N[C@@H](C)C(=O)N[C@@H](Cc1ccc(C(=O)c2ccccc2)cc1)C(=O)N[C@@H](Cc1cnc[nH]1)C(=O)N[C@H](C(=O)N[C@@H](CO)C(=O)N[C@@H](Cc1ccccc1)C(=O)N[C@@H](CCCCN)C(=O)N[C@@H](C)C(=O)N[C@@H](CC(C)C)C(=O)N[C@H](CCSC(=O)CCCC[C@@H]1SC[C@@H]2NC(=O)N[C@@H]21)C(=O)O)[C@@H](C)O)[C@@H](C)O` was run?
**A.** > 15 µM

**Q.** With `CCCCCCCCCCCCCCCC(=O)NCCCC[C@H](NC(=O)[C@H](Cc1ccc(O)cc1)NC(=O)[C@H](CO)NC(=O)[C@@H](NC(=O)[C@H](CCCCN)NC(=O)CNC(=O)[C@H](CO)NC(=O)[C@H](CC(C)C)NC(=O)[C@@H]1CCCN1C(=O)[C@H](CCC(N)=O)NC(=O)[C@H](Cc1ccc(O)cc1)NC(=O)[C@@H](NC(=O)[C@@H](NC(=O)CNC(C)=O)[C@@H](C)O)[C@@H](C)O)[C@@H](C)O)C(=O)O` (Ac-GTTYQPLSGKTSYK(Palmitoyl)-OH) as the compound, how does the IC50 read?
**A.** 2.7 µM

**Q.** `CCCCCCCCCCCCCCCC(=O)NCCCC[C@H](NC(=O)[C@H](CCCNC(=N)N)NC(=O)[C@H](CC(C)C)NC(=O)[C@H](CCSC)NC(=O)[C@@H](NC(=O)[C@H](CCC(=O)O)NC(=O)[C@H](CC(N)=O)NC(=O)[C@@H](NC(=O)[C@H](CCCCN)NC(=O)[C@H](CO)NC(=O)[C@H](C)NC(=O)[C@H](C)NC(=O)[C@H](CCCCN)NC(=O)[C@H](CCC(=O)O)NC(=O)[C@H](CO)NC(=O)[C@H](CC(C)C)NC(=O)[C@H](CC(C)C)NC(=O)CNC(=O)[C@@H]1CCCN1C(=O)[C@H](Cc1c[nH]cn1)NC(=O)[C@H](CC(N)=O)NC(=O)[C@H](CO)NC(=O)[C@H](CCCCN)NC(=O)[C@@H](NC(=O)[C@H](CO)NC(=O)[C@H](Cc1ccccc1)NC(=O)[C@H](CC(C)C)NC(C)=O)[C@@H](C)CC)[C@@H](C)CC)[C@@H](C)O)C(=O)O` (Ac-LFSIKSNHPGLLSEKAASKINETMLRK(Palmitoyl)-OH) was tested. Which IC50 did it give?
**A.** 0.95 µM

**Q.** `CCCCCCCCCCCCCCCC(=O)NCCCC[C@H](NC(=O)[C@H](Cc1ccc(O)cc1)NC(=O)[C@H](CO)NC(=O)[C@@H](NC(=O)[C@H](CCCCN)NC(=O)CNC(=O)[C@H](CO)NC(=O)[C@H](CC(C)C)NC(=O)[C@@H]1CCCN1C(=O)[C@H](CCC(N)=O)NC(=O)[C@H](Cc1ccc(O)cc1)NC(=O)[C@@H](NC(=O)[C@@H](NC(=O)CNC(=O)[C@H](CC(C)C)NC(=O)[C@H](C)NC(=O)[C@H](CCCCN)NC(=O)[C@H](Cc1ccccc1)NC(=O)[C@H](CO)NC(=O)[C@@H](NC(=O)[C@H](Cc1cnc[nH]1)NC(=O)[C@H](Cc1c[nH]c2ccccc12)NC(=O)[C@H](C)NC(=O)[C@H](Cc1ccc(O)cc1)NC(=O)[C@@H](NC(=O)[C@H](CC(C)C)NC(C)=O)[C@@H](C)O)[C@@H](C)O)[C@@H](C)O)[C@@H](C)O)[C@@H](C)O)C(=O)O` (Ac-LTYAWHTSFKALGTTYQPLSGKTSYK(Palmitoyl)-OH) was tested. Which IC50 did it give?
**A.** 1 µM

**Q.** With `CCCC[C@H](NC(=O)[C@H](CCCNC(=N)N)NC(=O)[C@H](CCCNC(=N)N)NC(=O)[C@H](CC(N)=O)NC(=O)[C@@H]1CCCN1C(=O)[C@H](Cc1ccccc1)NC(=O)[C@H](Cc1c[nH]c2ccccc12)NC(=O)[C@@H](NC(=O)[C@H](CCCCN)NC(=O)[C@@H](NC(=O)[C@H](CCC(N)=O)NC(=O)[C@H](CCCNC(=N)N)NC(=O)[C@H](CC(C)C)NC(=O)[C@H](C)NC(=O)[C@H](CCCCN)NC(=O)[C@H](Cc1ccccc1)NC(=O)[C@H](CO)NC(=O)[C@@H](NC(=O)[C@H](Cc1cnc[nH]1)NC(=O)[C@H](Cc1c[nH]c2ccccc12)NC(=O)[C@H](C)NC(=O)[C@H](Cc1ccc(O)cc1)NC(=O)[C@@H](NC(=O)[C@H](CC(C)C)NC(C)=O)[C@@H](C)O)[C@@H](C)O)[C@@H](C)CC)[C@@H](C)CC)C(=O)N[C@@H](CCCCN)C(=O)N[C@@H](Cc1c[nH]c2ccccc12)C(=O)N[C@@H](CCCCN)C(=O)N[C@@H](CCCCN)C(=O)O` (Ac-LTYAWHTSFKALRQIKIWFPNRR[Nle]KWKK-OH) as the compound, how does the IC50 read?
**A.** > 15 µM

**Q.** How did the IC50 turn out when `CCCCCCCCCCCCCCCC(=O)NCCCC[C@H](NC(=O)[C@H](CCCNC(=N)N)NC(=O)[C@H](CC(C)C)NC(=O)[C@H](CCSC)NC(=O)[C@@H](NC(=O)[C@H](CCC(=O)O)NC(=O)[C@H](CC(N)=O)NC(=O)[C@@H](NC(=O)[C@H](CCCCN)NC(=O)[C@H](CO)NC(=O)[C@H](C)NC(=O)[C@H](C)NC(=O)[C@H](CCCCN)NC(=O)[C@H](CCC(=O)O)NC(=O)[C@H](CO)NC(=O)[C@H](CC(C)C)NC(=O)[C@H](CC(C)C)NC(=O)CNC(=O)[C@@H]1CCCN1C(=O)[C@H](Cc1c[nH]cn1)NC(=O)[C@H](CC(N)=O)NC(=O)[C@H](CO)NC(=O)[C@H](CCCCN)NC(=O)[C@@H](NC(=O)[C@H](CO)NC(=O)[C@H](Cc1ccccc1)NC(=O)[C@H](CC(C)C)NC(=O)[C@@H](NC(=O)[C@H](CCSC)NC(=O)[C@@H](NC(=O)CNC(=O)[C@H](CCCNC(=N)N)NC(C)=O)C(C)C)[C@@H](C)O)[C@@H](C)CC)[C@@H](C)CC)[C@@H](C)O)C(=O)O` (Ac-RGVMTLFSIKSNHPGLLSEKAASKINETMLRK(Palmitoyl)-OH) was run?
**A.** 0.9 µM

**Q.** How did the IC50 turn out when `CCCCCCCCCCCCCCCC(=O)NCCCC[C@H](NC(=O)[C@H](Cc1ccc(O)cc1)NC(=O)[C@H](CO)NC(=O)[C@@H](NC(=O)[C@H](CCCCN)NC(=O)CNC(=O)[C@H](CO)NC(=O)[C@H](CC(C)C)NC(=O)[C@@H]1CCCN1C(=O)[C@H](CCC(N)=O)NC(=O)[C@H](Cc1ccc(O)cc1)NC(=O)[C@@H](NC(=O)[C@@H](NC(=O)CNC(=O)[C@H](CC(C)C)NC(=O)[C@H](C)NC(=O)[C@H](CCCCN)NC(=O)[C@H](Cc1ccccc1)NC(=O)[C@H](CO)NC(=O)[C@@H](NC(=O)[C@H](Cc1cnc[nH]1)NC(=O)[C@H](Cc1c[nH]c2ccccc12)NC(=O)[C@H](C)NC(=O)[C@H](Cc1ccc(O)cc1)NC(C)=O)[C@@H](C)O)[C@@H](C)O)[C@@H](C)O)[C@@H](C)O)C(=O)O` (Ac-YAWHTSFKALGTTYQPLSGKTSYK(Palmitoyl)-OH) was run?
**A.** 1 µM

**Q.** Which IC50 does the source give for `CCCC[C@H](NC(=O)[C@H](CCCNC(=N)N)NC(=O)[C@H](CCCNC(=N)N)NC(=O)[C@H](CC(N)=O)NC(=O)[C@@H]1CCCN1C(=O)[C@H](Cc1ccccc1)NC(=O)[C@H](Cc1c[nH]c2ccccc12)NC(=O)[C@@H](NC(=O)[C@H](CCCCN)NC(=O)[C@@H](NC(=O)[C@H](CCC(N)=O)NC(=O)[C@@H](N)CCCNC(=N)N)[C@@H](C)CC)[C@@H](C)CC)C(=O)N[C@@H](CCCCN)C(=O)N[C@@H](Cc1c[nH]c2ccccc12)C(=O)N[C@@H](CCCCN)C(=O)N[C@@H](CCCCN)C(=O)N[C@@H](CC(C)C)C(=O)N[C@H](C(=O)N[C@@H](Cc1ccc(O)cc1)C(=O)N[C@@H](C)C(=O)N[C@@H](Cc1c[nH]c2ccccc12)C(=O)N[C@@H](Cc1cnc[nH]1)C(=O)N[C@H](C(=O)N[C@@H](CO)C(=O)N[C@@H](Cc1ccccc1)C(=O)N[C@@H](CCCCN)C(=O)N[C@@H](C)C(=O)N[C@@H](CC(C)C)C(=O)O)[C@@H](C)O)[C@@H](C)O` (H-RQIKIWFPNRR[Nle]KWKKLTYAWHTSFKAL-OH) here?
**A.** > 15 µM

**Q.** `CCCCCCCCCCCCCC(=O)N[C@@H](CC(C)C)C(=O)N[C@H](C(=O)N[C@@H](Cc1ccc(O)cc1)C(=O)N[C@@H](C)C(=O)N[C@@H](Cc1c[nH]c2ccccc12)C(=O)N[C@@H](Cc1cnc[nH]1)C(=O)N[C@H](C(=O)N[C@@H](CO)C(=O)N[C@@H](Cc1ccccc1)C(=O)N[C@@H](CCCCN)C(=O)N[C@@H](C)C(=O)N[C@@H](CC(C)C)C(=O)O)[C@@H](C)O)[C@@H](C)O` (Myristoyl-LTYAWHTSFKAL-OH) was tested. Which IC50 did it give?
**A.** 0.2 µM

— ChEMBL document CHEMBL1148755, “Structural analogues of smoothened intracellular loops as potent inhibitors of Hedgehog pathway and cancer cell growth” (J Med Chem, 2007)
